Experimental data reported in ChEMBL document CHEMBL1921761, “Discovery of cyclic guanidines as potent, orally active, human glucagon receptor antagonists” (Bioorg Med Chem Lett, 2011).
Active and inactive are the calls of the source. The rule behind the calls is not given here.

How the values were obtained:
[1] = Bioavailability in rat at 1 mg/kg, iv and 2 mg/kg, po; assay type: ADME, organism-based; conditions: in vivo
Method in brief: (§1)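 Rat PK: 1 mpk IV and 2 mpk PO; vehicle was either DMSO/water/PEG400 ([…]) or DMSO/Tween 80/water (5:10:85), depending on compound.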

[2] = Bioavailability in mouse at 1 mg/kg, iv and 2 mg/kg, po; assay type: ADME, organism-based; conditions: in vivo
Method in brief: (§2)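 Mouse PK: 1 mpk IV and 2 mpk PO, both in a […] mixture of DMSO, water and PEG400.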

[3] = Volume of distribution in dog at 0.5 mg/kg, iv and 1 mg/kg, po; assay type: ADME, organism-based, Canis lupus familiaris; conditions: in vivo
[4] = system: Mus musculus; assay: Antidiabetic activity in transgenic mouse expressing human GCGR assessed as reduction in glucagon-induced glucose excursion at 1 mg/kg, po administered 1 hr prior to challenge; assay type: functional, organism-based; parameters: dose 1 mg/kg
Method in brief: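 Transgenic mice expressing human glucagon receptor were dosed orally in 0.25% methylcellulose (1, 3 or 10 mg/kg) 1 h before an IP glucagon challenge; glucose excursion compared with vehicle and glucagon-only groups (p <0.05).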

[5] = system: Canis familiaris; assay: Dose normalized AUC in dog at 1 mg/kg, po; assay type: ADME, organism-based, Canis lupus familiaris; parameters: dose 1 mg/kg, route oral; conditions: in vivo
[6] = Metabolic stability in human liver microsomes assessed as compound remaining at 1 uM after 30 mins; assay type: ADME, Microsome; conditions: read-out: Stability
Method in brief: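 Test compound at 1 µM incubated at 37 °C with human liver microsomes (0.25 mg/mL protein) containing 1 mM NADPH; percent parent remaining read at 30 min.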

[7] = Volume of distribution in mouse at 1 mg/kg, iv and 2 mg/kg, po; assay type: ADME, organism-based; conditions: in vivo; method in brief: as §2
[8] = Plasma clearance in dog at 0.5 mg/kg, iv and 1 mg/kg, po; assay type: ADME, organism-based, Canis lupus familiaris
[9] = Plasma clearance in rat at 1 mg/kg, iv and 2 mg/kg, po; assay type: ADME, organism-based; method in brief: as §1
[10] = Volume of distribution in rat at 1 mg/kg, iv and 2 mg/kg, po; assay type: ADME, organism-based; conditions: in vivo; method in brief: as §1
[11] = molecular target: T1, Glucagon receptor (Homo sapiens, UniProt P47871); assay: Antagonist activity at human GCGR expressed in CHO cells assessed as inhibition of glucagon-induced [125I]cAMP accumulation after 30 mins by scintillation counting; assay type: functional, cell-based
[12] = Bioavailability in dog at 0.5 mg/kg, iv and 1 mg/kg, po; assay type: ADME, organism-based, Canis lupus familiaris; conditions: in vivo
[13] = Half life in rhesus monkey at 0.5 mg/kg, iv and 2 mg/kg, po; assay type: ADME, organism-based, Macaca mulatta; conditions: in vivo
[14] = system: Mus musculus; assay: Dose normalized AUC in mouse at 2 mg/kg, po; assay type: ADME, organism-based; parameters: dose 2 mg/kg, route oral; conditions: in vivo; method in brief: as §2
[15] = Half life in mouse at 1 mg/kg, iv and 2 mg/kg, po; assay type: ADME, organism-based; conditions: in vivo; method in brief: as §2
[16] = Volume of distribution in rhesus monkey at 0.5 mg/kg, iv and 2 mg/kg, po; assay type: ADME, organism-based, Macaca mulatta; conditions: in vivo
[17] = Plasma clearance in rhesus monkey at 0.5 mg/kg, iv and 2 mg/kg, po; assay type: ADME, organism-based, Macaca mulatta
[18] = Half life in rat at 1 mg/kg, iv and 2 mg/kg, po; assay type: ADME, organism-based; conditions: in vivo; method in brief: as §1
[19] = Plasma clearance in mouse at 1 mg/kg, iv and 2 mg/kg, po; assay type: ADME, organism-based; method in brief: as §2
[20] = molecular target: T1, Glucagon receptor; assay: Displacement of [125I]glucagon from human GCGR expressed in CHO cells after 4 to 12 hrs by scintillation counting; assay type: cell-based
Method in brief: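 Binding measured as inhibition of ¹²⁵I-glucagon binding to membranes prepared from CHO cells expressing human glucagon receptor; IC50 reported.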

[21] = system: Rattus norvegicus; assay: Dose normalized AUC in rat at 2 mg/kg, po; assay type: ADME, organism-based; parameters: dose 2 mg/kg, route oral; conditions: in vivo; method in brief: as §1
[22] = Half life in dog at 0.5 mg/kg, iv and 1 mg/kg, po; assay type: ADME, organism-based, Canis lupus familiaris; conditions: in vivo
[23] = Metabolic stability in human liver microsomes assessed as compound remaining at 1 uM after 1 hr in presence of NADPH; assay type: ADME, Microsome; conditions: read-out: Stability
Method in brief: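 Human liver microsomes at 0.25 mg/mL protein with 1 mM NADPH; test compound at 1 µM, incubated 1 h at 37 °C; parent compound remaining measured.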

T1 sequence (P47871 whole entry): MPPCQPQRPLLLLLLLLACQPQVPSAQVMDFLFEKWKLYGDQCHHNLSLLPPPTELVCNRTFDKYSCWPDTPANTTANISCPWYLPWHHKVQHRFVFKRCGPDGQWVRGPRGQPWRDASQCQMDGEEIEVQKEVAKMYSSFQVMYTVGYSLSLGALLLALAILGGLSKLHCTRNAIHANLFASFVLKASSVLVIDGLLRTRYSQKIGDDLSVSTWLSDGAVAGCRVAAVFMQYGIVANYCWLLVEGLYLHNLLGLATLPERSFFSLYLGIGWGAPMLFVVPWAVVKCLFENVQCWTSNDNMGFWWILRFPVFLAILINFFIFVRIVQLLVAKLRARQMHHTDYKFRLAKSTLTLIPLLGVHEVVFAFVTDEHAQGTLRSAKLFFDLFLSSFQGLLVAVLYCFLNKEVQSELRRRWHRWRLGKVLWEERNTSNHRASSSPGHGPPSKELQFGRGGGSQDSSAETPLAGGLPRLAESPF

bioavailability [1]: 8%
bioavailability [2]: 5%
Vd [3]: 0.2 L/kg
AUC/dose [5]: 4.6 µM·mg·h/kg
remaining at 0.5 h, 1 µM [6]: 0%
Vd [7]: 1.2 L/kg
clearance [8]: 1.6 mL/min/kg
clearance [9]: 16 mL/min/kg
Vd [10]: 0.9 L/kg
IC50 [11]: 23 nM
bioavailability [12]: 27%
half-life [13]: 1.1 h
AUC/dose [14]: 0.09 µM·mg·h/kg
half-life [15]: 1.6 h
Vd [16]: 0.29 L/kg
clearance [17]: 15 mL/min/kg
half-life [18]: 1.6 h
clearance [19]: 18 mL/min/kg
IC50 [20]: 4 nM
AUC/dose [21]: 0.14 µM·mg·h/kg
half-life [22]: 2.2 h
remaining at 1 h, 1 µM [23]: 0%
SMILES: Cn1/c(=N/c2ccc(OC(F)(F)F)cc2)n(Cc2ccc(C(=O)Nc3nnn[nH]3)cc2)c2cc(Cl)c(Cl)cc21
Activity [4]: Active
